# Source: the RNAGym collection of RNA variant scans (doi:10.1038/nmeth.2970)
# B1: NELF-E aptamer (parent)
# chain: CCCAACGACUGCCGAGCGAGAUUACGCUUGAGCGCCCCACUGAGGAUGCCCACGGGCGAUUGGGGCACGG
# B2: GFP aptamer (parent)
# chain: GCUUCUGGACUGCGAUGGGAGCACGAAACGUCGUGGCGCAAUUGGGUGGGGAAAGUCCUUAAAAGAGGGCCACCACAGAAGC
# Variants of: B1
# Assay: HiTS-RAP
# Conditions: with NELF-E (Drosophila)
# Procedure, shortened: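 Aptamer DNA templates bearing a T7 promoter and a ter site were sequenced on an Illumina GAIIx flowcell. T7 RNA polymerase then transcribed them in situ, and GST-Tus halted transcription over 30 minutes at 37°C. After a 30-minute room-temperature equilibration with NELF-E-mOrange at 0.064 to 1000 nM in HEPES binding buffer, clusters were imaged, using only the first binding curve. Intensities normalised to sequencing intensity were averaged per sequence and fitted with weighted Hill fits to give Kd, retaining only fits whose variance stayed under 1,000,000.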
row,Variant,Kd [nM]
1,G48U C49G,5.14
2,U41G C57U,6.91
3,A31G A52U,21.5
4,A31G A43G,11.3
5,G58U A59G,5.09
6,G70C,4.44
7,G70U,5.07
8,G70A,4.46
9,U41G C66U,4.15
10,G45C,39.5
11,G45U,6.76
12,G45A,47.8
13,G58A,9.31
14,G58U,9.77
15,G58C,65.3
16,C40U U41G,7.61
17,G65U,6.03
18,G65C,14
19,G65A,4.39
20,U41G G42U,5.09
21,U41G G42A,23.5
22,G44U,7.32
23,G44C,27.5
24,G44A,42.3

row,Variant,Kd [nM]
1,A52U G56A,99
2,G54C,10.6
3,G54A,11.8
4,G54U,6.39
5,U41G U47G,7.59
6,C51U C66U,7.21
7,G48A,9.57
8,G48U,5.99
9,G48C,85.4
10,A39G C57U,9.77
11,U47A A67U,10.5
12,U47A A67G,12
13,U41G G54A,18.1
14,U41G C51U,7.25
15,G42A,49.4
16,G42C,44.2
17,G42U,10.5
18,U60C,9.28
19,U60A,9.5
20,U60G,5.2
21,G64C G65U,5.12
22,U41G U60C,9.67
23,A46G A67G,36.2
24,A39U C40G,5.95

row,Variant,Kd [nM]
1,G54U G56U,5.48
2,A39U U41G,30.7
3,A39U U41A,109
4,U47G G48U,6.17
5,U41G A67U,7
6,U41G A67G,6.35
7,U41G G56A,5.81
8,U41G G56U,5.56
9,G54A A59G,73.6
10,C51A,8.65
11,C51U,6.66
12,C51G,4.48
13,U29G U61G,14.4
14,U47C,9.59
15,U47G,6.05
16,U47A,10.2
17,A52U U61A,90.9
18,U41A C66U,85.7
19,C51U A52G,7.06
20,C33G U41G,7.38
21,G56C,37.4
22,G56U,5.3
23,G56A,10.3
24,A39U A52G,15.5

row,Variant,Kd [nM]
1,A43G G44U,5.97
2,A52G C53U,6.67
3,G34U C35G,4.52
4,G69C,5.52
5,G69U,5.33
6,G69A,4.82
7,G34A A52U,20.7
8,G64A A67U,35.5
9,G64A A67G,4.84
10,A31G U41G,6.51
11,A52U G63A,50.8
12,A52U G63U,42.2
13,G34A A67U,16.8
14,G30A A31G,5.33
15,C49A,20.6
16,C49G,9.21
17,C49U,19.5
18,U41G A46U,62.9
19,U41G A46G,26.2
20,G34A U41G,7.5
21,A59C,110
22,A59G,47.9
23,A59U,72.2

# Variants of: B2
# Assay: HiTS-RAP
# Conditions: with EGFP
# Procedure, shortened: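 Aptamer templates containing a T7 promoter and ter site were sequenced on an Illumina GAIIx flowcell, transcribed in situ with T7 RNA polymerase and halted with GST-Tus for 30 minutes at 37°C. Clusters were imaged after 30 minutes at room temperature with EGFP-mOrange at 0.04 nM to 625 nM in fivefold steps. Kd was obtained from per-lane weighted Hill fits to decay-corrected, sequencing-normalised, per-sequence mean intensities, geometrically averaged over lanes. Three lanes entered that average, and non-rising sequences were given 125 nM.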
row,Variant,Kd [nM]
1,C10U C73U,5.31
2,U4A,4.17
3,U4C,7.99
4,U4G,4.6
5,C10U G14A,6.22
6,U11C A40G,4.63
7,U3C,4.42
8,U3G,5.4
9,U3A,3.51
10,C10G,4.07
11,C10A,3.61
12,C10U,4.3
13,C10U A20G,3.79
14,C13U U34C,36.2
15,U11C A28G,15.9
16,U11C C73U,44.7
17,A9G A27G,21
18,C10U C32U,6.54
19,G12C,30.6
20,G12U,18.9
21,G12A,22.4
22,C10U C29U,3.83
23,U11C A27G,3.8
24,C10U A23G,5.08

row,Variant,Kd [nM]
1,U11A,4.13
2,U11G,3.81
3,U11C,24.2
4,U6G,7.45
5,U6C,8.4
6,U6A,8.81
7,C13U A40G,3
8,G8C,61.5
9,G8U,5.56
10,G8A,26.7
11,C10U C13U,15.1
12,C13U A28G,3.77
13,U11C U31C,14.2
14,C13U A41G,10
15,C10U U47C,1.58
16,C13U C74U,17.4
17,C13U A26G,2.37
18,C10U A28G,4.55
19,C13U C58U,0.942
20,G14A,7.34
21,G14C,25.1
22,U11C A77G,9.02
23,C5A,8.09
24,C5G,5.26

row,Variant,Kd [nM]
1,C5U,4.3
2,C10U G33A,29.6
3,A9G,14.8
4,A9U,6.86
5,A9C,8
6,C10G A20G,4.36
7,C10U A27G,3.1
8,G7U,23.4
9,G7C,88.1
10,G7A,43.8
11,G14A C32U,15.4
12,C13U U42C,3.54
13,C10U U34C,4.37
14,G8A G14A,20.2
15,C13U C70U,2.02
16,G14A A28G,4.8
17,C13U U43C,8.72
18,C10U A77G,36
19,C13G,6.37
20,C13A,14.6
21,C13U,4.53
22,C13U A27G,7.37
23,G14A A26G,7.76
24,C10U C37U,14.3
